ChEMBL document CHEMBL4393718, “Synthesis, biological evaluation and computational study of novel isoniazid containing 4H-Pyrimido[2,1-b]benzothiazoles derivatives” (2019)
≈ marks a conversion by molar mass, not a printed value.

Key:
Format in all cases: functional
[1] = system: Escherichia coli; assay: Activity index, ratio of IZ for test compound to IZ for streptomycin for antimicrobial activity against Escherichia coli MTCC 1610 incubated for 24 hrs by well diffusion method
Summary of the method: (§1)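 Well diffusion on nutrient agar plates. The activity index is the mean inhibition zone of the derivative divided by the inhibition zone of the standard antibiotic.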

[2] = system: Mycobacterium tuberculosis; assay: Antitubercular activity against Mycobacterium tuberculosis H37Rv assessed as reduction in viable colony forming unit at 1000 ug/ml incubated for 42 days by Lowensteine-Jensen method relative to control
Summary of the method: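 H37Rv cultured on Lowenstein-Jensen medium with compound or untreated control; colony forming units counted on the L-J medium. Percent inhibition = (Cc − Ct)/Cc × 100, where c is control and t is test.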

[3] = system: Escherichia coli; assay: Antimicrobial activity against Escherichia coli MTCC 1610 incubated for 24 hrs by well diffusion method
Summary of the method: (§2)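 Well diffusion assay on nutrient agar plates. The read-out is the mean inhibition zone diameter in mm.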

[4] = system: Micrococcus luteus; assay: Antimicrobial activity against Micrococcus luteus MTCC 11948 incubated for 24 hrs by well diffusion method; summary of the method: as §2
[5] = system: Mycobacterium tuberculosis; assay: Antitubercular activity against Mycobacterium tuberculosis H37Rv incubated for 42 days by Lowensteine-Jensen method
[6] = system: Bacillus cereus; assay: Antimicrobial activity against Bacillus cereus MTCC 8558 incubated for 24 hrs by well diffusion method; summary of the method: as §2
[7] = system: Klebsiella aerogenes; assay: Activity index, ratio of IZ for test compound to IZ for streptomycin for antimicrobial activity against Enterobacter aerogenes MTCC 8558 incubated for 24 hrs by well diffusion method; summary of the method: as §1
[8] = system: Micrococcus luteus; assay: Activity index, ratio of IZ for test compound to IZ for streptomycin for antimicrobial activity against Micrococcus luteus MTCC 11948 incubated for 24 hrs by well diffusion method; summary of the method: as §1
[9] = system: Bacillus cereus; assay: Activity index, ratio of IZ for test compound to IZ for streptomycin for antimicrobial activity against Bacillus cereus MTCC 8558 incubated for 24 hrs by well diffusion method; summary of the method: as §1
[10] = system: Klebsiella aerogenes; assay: Antimicrobial activity against Enterobacter aerogenes MTCC 8558 incubated for 24 hrs by well diffusion method; summary of the method: as §2
[11] = system: Mycobacterium tuberculosis; assay: Antitubercular activity against Mycobacterium tuberculosis H37Rv assessed as viable colony forming unit at 1000 ug/ml incubated for 42 days by Lowensteine-Jensen method (reference value: 123 CFU)

Row | SMILES | Activity_index [1] | inhibition at 1000 µg/mL [2] [%] | inhibition zone (IZ) [3] [mm] | inhibition zone (IZ) [4] [mm] | MIC [5] [µg/mL] | inhibition zone (IZ) [6] [mm] | Activity_index [7] | Activity_index [8] | Activity_index [9] | inhibition zone (IZ) [10] [mm] | Activity [11] [CFU]
1 | CCOc1ccc2c(c1)SC1=NC(C)=C(C(=O)NNC(=O)c3ccncc3)C(c3ccccn3)N12 (stereo unspecified) | 0.542 | 63.4 | 13 | 23 | 62.5 (≈ 128 µM) | 18 | 1.042 | 0.958 | 0.75 | 25 | 45
2 | CC1=C(C(=O)NNC(=O)c2ccncc2)C(c2ccccn2)N2C(=N1)Sc1cc(C)ccc12 (stereo unspecified) | 0.875 | 54.5 | 21 | 19 | 500 (≈ 1100 µM) | 19 | 0.625 | 0.792 | 0.792 | 15 | 56
3 | CC1=C(C(=O)NNC(=O)c2ccncc2)C(c2ccccn2)N2C(=N1)Sc1cccc(C)c12 (stereo unspecified) | 0.708 | 47.1 | 17 | 23 | 1000 (≈ 2190 µM) | 23 | 0.958 | 0.958 | 0.958 | 23 | 65
4 | CC1=C(C(=O)NNC(=O)c2ccncc2)C(c2ccccn2)N2C(=N1)Sc1cc(C)c(C)cc12 (stereo unspecified) | 0.625 | 82.1 | 15 | 19 | 12.5 (≈ 26.6 µM) | 19 | 0.792 | 0.792 | 0.792 | 19 | 22
5 | CC1=C(C(=O)NNC(=O)c2ccncc2)C(c2ccccn2)N2C(=N1)Sc1cc([N+](=O)[O-])ccc12 (stereo unspecified) | 0.667 | 56.9 | 16 | 14 | 250 (≈ 513 µM) | 24 | 0.708 | 0.583 | 1 | 17 | 53
6 | CC1=C(C(=O)NNC(=O)c2ccncc2)C(c2ccccn2)N2C(=N1)Sc1cc(Cl)ccc12 (stereo unspecified) | 0.75 | 71.5 | 18 | 16 | 125 (≈ 262 µM) | 17 | 0.667 | 0.667 | 0.708 | 16 | 35
7 | CC1=C(C(=O)NNC(=O)c2ccncc2)C(c2ccccn2)N2C(=N1)Sc1cc(Br)ccc12 (stereo unspecified) | 0.792 | 73.2 | 19 | 15 | 62.5 (≈ 120 µM) | 18 | 0.833 | 0.625 | 0.75 | 20 | 33
8 | COc1cccc2c1N1C(=NC(C)=C(C(=O)NNC(=O)c3ccncc3)C1c1ccccn1)S2 (stereo unspecified) | 0.708 | 50.4 | 17 | 17 | 125 (≈ 265 µM) | 26 | 0.958 | 0.708 | 1.083 | 23 | 61
9 | CC1=C(C(=O)NNC(=O)c2ccncc2)C(c2ccccn2)N2C(=N1)Sc1cc(OC(F)(F)F)ccc12 (stereo unspecified) | 0.792 | 79.7 | 19 | 18 | 6.25 (≈ 11.9 µM) | 19 | 0.917 | 0.75 | 0.792 | 22 | 25
10 | CC1=C(C(=O)NNC(=O)c2ccncc2)C(c2ccccn2)N2C(=N1)Sc1cccc(Cl)c12 (stereo unspecified) | 0.917 | 81.3 | 22 | 17 | 50 (≈ 105 µM) | 16 | 0.75 | 0.708 | 0.667 | 18 | 23
11 | CC1=C(C(=O)NNC(=O)c2ccncc2)C(c2ccccn2)N2C(=N1)Sc1ccccc12 (stereo unspecified) | 0.542 | 69.9 | 13 | 20 | 125 (≈ 282 µM) | 22 | 0.792 | 0.833 | 0.917 | 19 | 37
12 | CC1=C(C(=O)NNC(=O)c2ccncc2)C(c2ccccn2)N2C(=N1)Sc1cc(F)ccc12 (stereo unspecified) | 1 | 80.5 | 24 | 19 | 25 (≈ 54.3 µM) | 12 | 0.792 | 0.792 | 0.5 | 19 | 24
13 | COc1ccc2c(c1)SC1=NC(C)=C(C(=O)NNC(=O)c3ccncc3)C(c3ccccn3)N12 (stereo unspecified) | 0.625 | 49.6 | 15 | 22 | 500 (≈ 1060 µM) | 15 | 0.917 | 0.917 | 0.625 | 22 | 62
14 | CC1=C(C(=O)NNC(=O)c2ccncc2)C(c2ccccn2)N2C(=N1)Sc1cc(O)ccc12 (stereo unspecified) | 1 | 68.3 | 24 | 16 | 100 (≈ 218 µM) | 24 | 0.833 | 0.667 | 1 | 20 | 39
15 | NNC(=O)c1ccncc1 [ISONIAZID] |  | 99.2 |  |  | 0.2 (≈ 1.46 µM) |  |  |  |  |  | 1
16 | CN[C@@H]1[C@H](O[C@H]2[C@H](O[C@H]3[C@H](O)[C@@H](O)[C@H](N=C(N)N)[C@@H](O)[C@@H]3N=C(N)N)O[C@@H](C)[C@]2(O)C=O)O[C@@H](CO)[C@H](O)[C@H]1O [STREPTOMYCIN] |  |  | 24 | 24 |  | 24 |  |  |  | 24 | 
